Data on six compounds can be found in ChEMBL document CHEMBL5705888, “Substrate specificity and inhibitors of LRRK2, a protein kinase mutated in Parkinson's disease” (Biochem J, 2009).

For experiment [1], the target named is T1, Leucine-rich repeat serine/threonine-protein kinase 2 (Homo sapiens, UniProt Q5S007). The experiment can be described thus: Inhibition of GST-tagged LRRK2 (1326 to 2527 residues) (unknown origin) using peptide as substrate incubated for 15 mins in presence of ATP by immunoblotting analysis. A general note: Immunoblotting shows a protein as a band on a membrane.
T1 sequence (Q5S007 whole entry, the tested form may be a part): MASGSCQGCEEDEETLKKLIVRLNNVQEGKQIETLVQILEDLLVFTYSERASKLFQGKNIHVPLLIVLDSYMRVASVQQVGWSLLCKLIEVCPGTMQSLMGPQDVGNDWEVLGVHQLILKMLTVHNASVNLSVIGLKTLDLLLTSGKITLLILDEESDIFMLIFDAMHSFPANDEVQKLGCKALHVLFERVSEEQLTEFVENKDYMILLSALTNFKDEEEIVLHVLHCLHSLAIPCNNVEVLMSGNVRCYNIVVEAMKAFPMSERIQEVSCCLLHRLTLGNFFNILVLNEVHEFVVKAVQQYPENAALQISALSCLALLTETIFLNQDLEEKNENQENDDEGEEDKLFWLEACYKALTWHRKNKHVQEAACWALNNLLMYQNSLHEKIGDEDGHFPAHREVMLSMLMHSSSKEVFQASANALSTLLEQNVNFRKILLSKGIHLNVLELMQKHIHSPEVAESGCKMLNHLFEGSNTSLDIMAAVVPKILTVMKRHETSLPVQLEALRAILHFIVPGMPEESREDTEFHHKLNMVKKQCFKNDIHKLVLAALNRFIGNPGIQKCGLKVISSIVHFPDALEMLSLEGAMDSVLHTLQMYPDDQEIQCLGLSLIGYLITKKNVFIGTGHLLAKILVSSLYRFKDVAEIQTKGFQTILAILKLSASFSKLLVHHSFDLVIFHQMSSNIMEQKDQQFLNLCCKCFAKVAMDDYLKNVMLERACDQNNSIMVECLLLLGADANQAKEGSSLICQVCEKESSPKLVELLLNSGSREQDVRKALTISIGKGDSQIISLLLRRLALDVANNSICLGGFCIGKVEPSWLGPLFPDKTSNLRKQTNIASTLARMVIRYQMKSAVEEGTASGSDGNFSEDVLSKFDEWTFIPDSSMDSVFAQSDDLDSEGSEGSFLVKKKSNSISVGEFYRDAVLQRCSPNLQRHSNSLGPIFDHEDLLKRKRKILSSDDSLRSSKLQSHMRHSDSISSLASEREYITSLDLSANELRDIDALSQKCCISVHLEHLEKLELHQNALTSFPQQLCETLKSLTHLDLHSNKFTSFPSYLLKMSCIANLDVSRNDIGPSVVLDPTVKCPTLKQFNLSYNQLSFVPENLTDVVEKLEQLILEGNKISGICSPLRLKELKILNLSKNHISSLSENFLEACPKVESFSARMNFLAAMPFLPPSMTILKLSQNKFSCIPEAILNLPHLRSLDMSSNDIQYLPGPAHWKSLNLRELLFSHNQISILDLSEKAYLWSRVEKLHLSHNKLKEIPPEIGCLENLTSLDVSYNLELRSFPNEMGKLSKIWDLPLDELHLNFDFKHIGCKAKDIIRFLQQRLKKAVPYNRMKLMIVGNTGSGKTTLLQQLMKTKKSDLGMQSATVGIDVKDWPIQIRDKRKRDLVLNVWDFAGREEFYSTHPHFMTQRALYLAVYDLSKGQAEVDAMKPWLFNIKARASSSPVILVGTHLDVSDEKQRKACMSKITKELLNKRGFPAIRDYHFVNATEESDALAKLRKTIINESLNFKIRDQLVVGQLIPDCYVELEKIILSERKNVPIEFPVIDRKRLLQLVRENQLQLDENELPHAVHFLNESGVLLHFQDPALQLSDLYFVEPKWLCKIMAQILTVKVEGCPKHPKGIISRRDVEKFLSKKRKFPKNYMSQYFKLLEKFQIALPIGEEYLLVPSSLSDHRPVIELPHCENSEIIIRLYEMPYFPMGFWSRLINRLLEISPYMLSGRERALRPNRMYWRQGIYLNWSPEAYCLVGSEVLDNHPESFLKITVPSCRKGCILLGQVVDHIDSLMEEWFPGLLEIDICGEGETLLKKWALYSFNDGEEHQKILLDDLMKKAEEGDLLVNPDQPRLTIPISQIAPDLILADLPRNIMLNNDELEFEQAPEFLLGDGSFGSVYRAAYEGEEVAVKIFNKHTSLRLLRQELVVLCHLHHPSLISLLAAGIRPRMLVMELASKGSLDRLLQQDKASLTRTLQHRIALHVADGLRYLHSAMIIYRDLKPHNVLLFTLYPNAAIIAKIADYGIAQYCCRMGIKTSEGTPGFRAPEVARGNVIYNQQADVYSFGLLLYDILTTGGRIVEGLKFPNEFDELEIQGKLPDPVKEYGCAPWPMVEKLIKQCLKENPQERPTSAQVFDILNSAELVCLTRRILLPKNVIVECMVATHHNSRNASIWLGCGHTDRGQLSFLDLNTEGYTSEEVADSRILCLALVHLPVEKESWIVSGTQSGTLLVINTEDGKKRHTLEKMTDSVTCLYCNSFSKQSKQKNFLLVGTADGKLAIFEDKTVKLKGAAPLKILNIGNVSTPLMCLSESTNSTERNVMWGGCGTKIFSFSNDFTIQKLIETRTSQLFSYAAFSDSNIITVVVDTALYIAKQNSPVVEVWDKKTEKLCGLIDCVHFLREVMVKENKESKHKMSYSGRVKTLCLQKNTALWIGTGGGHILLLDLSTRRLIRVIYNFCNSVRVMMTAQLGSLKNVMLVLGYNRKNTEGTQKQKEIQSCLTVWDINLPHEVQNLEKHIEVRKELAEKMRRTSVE

Experiment [2] deals with T1, Leucine-rich repeat serine/threonine-protein kinase 2. The experiment is described as follows: Inhibition of LRRK2 in human Flp-In-T-REx-293 cells harboring GFP-tagged constitutively active G14V-Rho mutant assessed as inhibition of ERM phosphorylation at 10 uM incubated for 1 hr in presence of LRRKtide by immunoblot analysis. In kind it is cell-based. The method, boiled down:
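Flp-in T-REx cells carrying GFP-tagged G14V-Rho were left uninduced or induced with 1 μg/ml doxycycline. At 7 h, compound at 10 μM was added for 1 h. Cells were lysed in SDS lysis buffer, run on 4–12% gels and immunoblotted with pan-phospho-ERM antibody (1 μg/ml in milk/TBST containing 10 μg/ml LRRKtide).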

For experiment [3], the target named is T2, Interleukin-1 receptor-associated kinase 4 (Homo sapiens) (UniProt Q9NWZ3).
T2 sequence (whole entry): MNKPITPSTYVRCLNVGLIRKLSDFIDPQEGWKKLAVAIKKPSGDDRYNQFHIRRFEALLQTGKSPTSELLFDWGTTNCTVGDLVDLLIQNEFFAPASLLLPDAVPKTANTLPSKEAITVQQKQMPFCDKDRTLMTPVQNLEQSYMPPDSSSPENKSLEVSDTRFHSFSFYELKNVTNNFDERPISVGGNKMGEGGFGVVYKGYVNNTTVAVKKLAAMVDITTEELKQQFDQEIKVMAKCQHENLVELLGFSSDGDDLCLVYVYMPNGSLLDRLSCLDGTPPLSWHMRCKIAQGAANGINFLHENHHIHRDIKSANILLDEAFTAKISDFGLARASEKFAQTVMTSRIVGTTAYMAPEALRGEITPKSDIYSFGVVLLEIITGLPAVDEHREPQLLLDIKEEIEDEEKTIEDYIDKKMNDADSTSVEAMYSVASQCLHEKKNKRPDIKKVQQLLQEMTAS
The experiment can be described thus: Activity of IRAK4 (unknown origin) at 1 uM incubated for 30 mins in presence of [gamma-33P]ATP by multidrop micro reagent based assay relative to control.

Experiment [4] deals with Mitogen-activated protein kinase 8 (Homo sapiens) (UniProt P45983). The experiment can be described thus: Inhibition of JNK1 (unknown origin) at 1 uM incubated for 30 mins in presence of [gamma-33P]ATP by multidrop micro reagent based assay relative to control; values are per cent of control.
Mitogen-activated protein kinase 8 (Homo sapiens), sequence (P45983 whole entry): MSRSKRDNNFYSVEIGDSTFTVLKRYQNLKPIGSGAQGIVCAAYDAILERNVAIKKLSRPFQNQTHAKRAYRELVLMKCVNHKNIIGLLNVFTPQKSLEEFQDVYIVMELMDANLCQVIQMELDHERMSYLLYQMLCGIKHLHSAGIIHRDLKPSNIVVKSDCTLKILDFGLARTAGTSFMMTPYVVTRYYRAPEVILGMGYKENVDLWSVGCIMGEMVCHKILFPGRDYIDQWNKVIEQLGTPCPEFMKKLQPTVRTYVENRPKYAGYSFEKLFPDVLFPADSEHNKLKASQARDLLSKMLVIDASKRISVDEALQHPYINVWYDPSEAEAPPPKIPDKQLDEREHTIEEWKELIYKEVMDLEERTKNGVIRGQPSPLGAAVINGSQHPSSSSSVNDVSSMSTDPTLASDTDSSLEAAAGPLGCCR
Experiment [5] concerns the target Ribosomal protein S6 kinase alpha-1 (Homo sapiens) (UniProt Q15418). The experiment can be described thus: Inhibition of RSK1 (unknown origin) at 1 uM incubated for 30 mins in presence of [gamma-33P]ATP by multidrop micro reagent based assay relative to control; values are per cent of control.
In experiment [6] the target is Ribosomal protein S6 kinase beta-1 (Homo sapiens) (UniProt P23443). The experiment is described as follows: Inhibition of S6K1 (unknown origin) at 1 uM incubated for 30 mins in presence of [gamma-33P]ATP by multidrop micro reagent based assay relative to control; values are per cent of control.
The target in experiment [7] is AMP-activated protein kinase, AMPK (Homo sapiens) (UniProt P54646+O43741+P54619+Q9UGJ0+Q9Y478+Q13131+Q9UGI9). The experiment can be described thus: Inhibition of AMPK (unknown origin) at 1 uM incubated for 30 mins in presence of [gamma-33P]ATP by multidrop micro reagent based assay relative to control; values are per cent of control.
For experiment [8], the target named is Tyrosine-protein kinase Yes (Homo sapiens) (UniProt P07947). The experiment can be described thus: Inhibition of YES1 (unknown origin) at 1 uM incubated for 30 mins in presence of [gamma-33P]ATP by multidrop micro reagent based assay relative to control; values are per cent of control.
Tyrosine-protein kinase Yes (Homo sapiens), sequence (P07947 2-543 limits assumed): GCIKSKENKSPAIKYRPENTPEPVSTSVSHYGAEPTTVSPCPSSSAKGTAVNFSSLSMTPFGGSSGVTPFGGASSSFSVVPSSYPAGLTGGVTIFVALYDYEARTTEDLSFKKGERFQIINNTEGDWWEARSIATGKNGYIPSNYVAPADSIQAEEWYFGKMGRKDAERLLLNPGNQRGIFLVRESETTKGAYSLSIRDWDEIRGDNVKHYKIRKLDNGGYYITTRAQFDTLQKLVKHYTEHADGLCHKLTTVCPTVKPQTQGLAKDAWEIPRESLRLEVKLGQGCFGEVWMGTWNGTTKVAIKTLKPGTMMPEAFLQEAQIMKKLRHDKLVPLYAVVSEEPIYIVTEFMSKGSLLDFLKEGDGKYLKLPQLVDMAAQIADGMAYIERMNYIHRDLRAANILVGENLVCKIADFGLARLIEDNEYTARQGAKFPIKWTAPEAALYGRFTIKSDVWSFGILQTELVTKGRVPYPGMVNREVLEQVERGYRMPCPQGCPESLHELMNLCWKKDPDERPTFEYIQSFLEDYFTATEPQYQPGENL
Experiment [9] deals with T3, Protein kinase C zeta type (Homo sapiens) (UniProt Q05513).
T3 sequence (whole entry): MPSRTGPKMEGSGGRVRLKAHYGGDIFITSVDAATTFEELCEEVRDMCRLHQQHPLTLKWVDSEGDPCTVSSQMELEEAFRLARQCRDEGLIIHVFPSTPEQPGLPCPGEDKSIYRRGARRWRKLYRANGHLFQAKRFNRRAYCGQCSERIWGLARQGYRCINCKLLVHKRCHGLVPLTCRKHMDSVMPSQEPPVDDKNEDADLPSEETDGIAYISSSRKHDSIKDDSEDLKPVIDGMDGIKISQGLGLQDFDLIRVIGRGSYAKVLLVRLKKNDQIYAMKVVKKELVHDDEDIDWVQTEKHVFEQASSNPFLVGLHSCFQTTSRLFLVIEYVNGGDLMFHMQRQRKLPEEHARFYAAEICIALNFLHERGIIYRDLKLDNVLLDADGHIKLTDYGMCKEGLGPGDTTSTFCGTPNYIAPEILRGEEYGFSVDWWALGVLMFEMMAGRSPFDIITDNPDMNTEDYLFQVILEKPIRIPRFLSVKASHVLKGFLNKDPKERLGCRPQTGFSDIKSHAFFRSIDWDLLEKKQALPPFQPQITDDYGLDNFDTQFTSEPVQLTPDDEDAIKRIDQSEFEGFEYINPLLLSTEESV
The experiment is described as follows: Inhibition of PKCzeta (unknown origin) at 1 uM incubated for 30 mins in presence of [gamma-33P]ATP by multidrop micro reagent based assay relative to control; values are per cent of control.

Experiment [10] addresses RAC-alpha serine/threonine-protein kinase (Homo sapiens) (UniProt P31749). The experiment is described as follows: Inhibition of PKBalpha (unknown origin) at 1 uM incubated for 30 mins in presence of [gamma-33P]ATP by multidrop micro reagent based assay relative to control; values are per cent of control.
The target of experiment [11] is Aurora kinase B (Homo sapiens) (UniProt Q96GD4). The experiment is described as follows: Inhibition of Aurora B kinase (unknown origin) at 1 uM incubated for 30 mins in presence of [gamma-33P]ATP by multidrop micro reagent based assay relative to control; values are per cent of control.
Aurora kinase B (Homo sapiens), sequence (Q96GD4 whole entry): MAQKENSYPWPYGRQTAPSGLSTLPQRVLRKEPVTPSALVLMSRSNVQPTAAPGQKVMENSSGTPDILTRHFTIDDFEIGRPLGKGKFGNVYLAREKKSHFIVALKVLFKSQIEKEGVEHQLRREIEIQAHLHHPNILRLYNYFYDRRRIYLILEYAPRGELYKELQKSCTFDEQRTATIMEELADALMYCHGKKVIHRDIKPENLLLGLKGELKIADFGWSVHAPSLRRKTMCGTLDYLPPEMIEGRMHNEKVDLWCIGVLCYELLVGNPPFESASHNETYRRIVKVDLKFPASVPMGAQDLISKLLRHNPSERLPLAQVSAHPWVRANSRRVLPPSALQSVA
The subject of experiment [12] is Leucine-rich repeat serine/threonine-protein kinase 2 (Homo sapiens), Q5S007 [G2019S]. The experiment is described as follows: Inhibition of LRRK2 G2019S mutant (unknown origin) at 1 uM incubated for 30 mins in presence of [gamma-33P]ATP by multidrop micro reagent based assay relative to control; values are per cent of control.

SMILES strings stand for the structures. Active and inactive are the calls of the source. No cut-off for these calls is given here. Bounds are passed on as bounds.

RAC-alpha serine/threonine-protein kinase (Homo sapiens), sequence (P31749 whole entry): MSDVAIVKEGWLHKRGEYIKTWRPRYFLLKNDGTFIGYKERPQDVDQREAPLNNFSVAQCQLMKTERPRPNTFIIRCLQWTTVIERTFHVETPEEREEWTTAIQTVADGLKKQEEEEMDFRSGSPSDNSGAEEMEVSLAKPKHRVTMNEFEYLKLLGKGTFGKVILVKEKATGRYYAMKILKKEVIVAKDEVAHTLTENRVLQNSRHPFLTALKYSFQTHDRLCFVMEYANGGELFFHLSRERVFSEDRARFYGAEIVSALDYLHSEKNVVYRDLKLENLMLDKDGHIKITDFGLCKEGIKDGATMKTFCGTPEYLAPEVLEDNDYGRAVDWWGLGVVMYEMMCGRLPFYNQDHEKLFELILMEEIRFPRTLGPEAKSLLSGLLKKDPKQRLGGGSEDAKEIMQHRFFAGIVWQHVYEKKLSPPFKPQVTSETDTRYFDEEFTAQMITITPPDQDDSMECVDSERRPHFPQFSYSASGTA
Ribosomal protein S6 kinase alpha-1 (Homo sapiens), sequence (Q15418 whole entry): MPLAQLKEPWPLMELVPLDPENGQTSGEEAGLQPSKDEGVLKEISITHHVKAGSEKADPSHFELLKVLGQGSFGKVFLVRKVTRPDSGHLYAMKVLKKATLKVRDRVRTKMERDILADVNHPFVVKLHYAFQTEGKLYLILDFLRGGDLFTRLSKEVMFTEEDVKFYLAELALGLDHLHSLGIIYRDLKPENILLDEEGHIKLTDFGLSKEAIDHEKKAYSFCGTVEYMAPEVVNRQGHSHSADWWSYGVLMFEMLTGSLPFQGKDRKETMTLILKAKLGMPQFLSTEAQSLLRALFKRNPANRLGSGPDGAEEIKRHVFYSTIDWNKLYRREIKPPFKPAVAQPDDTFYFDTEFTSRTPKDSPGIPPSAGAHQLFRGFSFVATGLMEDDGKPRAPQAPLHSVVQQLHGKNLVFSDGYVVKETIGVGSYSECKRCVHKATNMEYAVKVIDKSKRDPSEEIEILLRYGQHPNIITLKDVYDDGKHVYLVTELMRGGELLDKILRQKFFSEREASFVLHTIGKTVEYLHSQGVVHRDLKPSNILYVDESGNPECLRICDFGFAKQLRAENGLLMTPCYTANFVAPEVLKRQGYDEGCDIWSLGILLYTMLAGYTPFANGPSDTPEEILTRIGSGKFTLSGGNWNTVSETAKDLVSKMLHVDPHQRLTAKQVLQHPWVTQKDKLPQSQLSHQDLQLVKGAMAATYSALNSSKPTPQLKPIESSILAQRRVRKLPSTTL
Leucine-rich repeat serine/threonine-protein kinase 2 (Homo sapiens), Q5S007 [G2019S], sequence (Q5S007 whole entry G2019S): as the sequence (Q5S007 whole entry, the tested form may be a part) above, with G2019S counted along it

By IC50 is commonly meant the concentration that gives 50% inhibition. Consider `CC1=C(C(=O)Nc2cc3cn[nH]c3cc2F)C(c2ccc(C(F)(F)F)cc2)CC(=O)N1` (configuration not stated), for which the IC50 in experiment [1] is above 100 µM. In experiment [2], the inhibition result was “inactive”. In addition, the residual activity in experiment [3] was determined as 94%; in experiment [4] it was 111%; in experiment [5] it was 20%; in experiment [6], 24%; in [7], 78%; in experiment [8], 58%. Further, the residual activity in [9] was found to be 81%; in experiment [10], 72%; in [11], 59%; in experiment [12], 97%.

With `Cc1cncc2cccc(S(=O)(=O)N3CCCNC[C@@H]3C)c12`, the IC50 in experiment [1] came to 0.244 µM. The inhibition result in experiment [2] was “inactive”. In addition, the residual activity came to 102% in experiment [3]; 96% in experiment [4]; 57% in experiment [5]; 72% in experiment [6]; 45% in experiment [7]; 76% in experiment [8]. For the same compound, the residual activity in [9] worked out at 86%; in experiment [10], 64%; in experiment [11], 11%; in [12], 13%.

Regarding `C[C@@H](N)[C@H]1CC[C@H](C(=O)Nc2ccncc2)CC1`, the inhibition entry in [2] is “inactive”.

As to `O=S(=O)(c1cccc2cnccc12)N1CCCNCC1` [FASUDIL], in experiment [1], the IC50 is above 30 µM.

Consider `CCn1c(-c2nonc2N)nc2cnc(Oc3cccc(NC(=O)c4ccc(OCCN5CCOCC5)cc4)c3)cc21` [GSK-269962A], for which the IC50 in experiment [1] was 3.7 µM. Also, the inhibition entry in experiment [2] was “inactive”. Further, the residual activity is 78% in experiment [3]; 105% in experiment [4]; 12% in experiment [5]; 2% in experiment [6]; 114% in experiment [8]; 5% in experiment [9]. The results for the residual activity in experiment [10], in experiment [11] and in experiment [12] were 26%, 36% and 66%, respectively.

For `CCN(CC)CCNC(=O)c1c(C)[nH]c(/C=C2\C(=O)Nc3ccc(F)cc32)c1C`, the inhibition entry in experiment [2] is “inactive”. For the same compound, the residual activity in experiment [5] was 78%; in experiment [7], 15%; in [10] it was 73%; in [11] it was 29%.
